Laboratory results: ChEMBL document CHEMBL1155488, “Carbamate derivatives of betulinic acid and betulin with selective cytotoxic activity” (Bioorg Med Chem Lett, 2010)
The source made the active and inactive calls. The rule behind the calls is not given here.

Legend:
[1] = Selectivity index, ratio of IC50 for human fibroblast to IC50 for human A253 cells
Summary of the method: (§1)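 The selectivity index was calculated as the IC50 on human fibroblasts divided by the IC50 on the corresponding tumor cell line.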

[2] = Selectivity index, ratio of IC50 for human fibroblast to IC50 for human 518A2 cells; summary of the method: as §1
FaDu [3] = assay: Selectivity index, ratio of IC50 for human fibroblast to IC50 for human FADU cells; summary of the method: as §1
MCF7 [4] = assay: Cytotoxicity against human MCF7 cells after 96 hrs by SRB assay; format: functional, cell-based; conditions: MCF7, 96 h
MCF7 [5] = assay: Selectivity index, ratio of IC50 for human fibroblast to IC50 for human MCF7 cells; summary of the method: as §1
A549 [6] = assay: Induction of apoptosis in human A549 cells assessed as DNA fragmentation at equitoxic IC90 after 24 hrs by agarose gel electrophoresis
A549 [7] = assay: Selectivity index, ratio of IC50 for human fibroblast to IC50 for human A549 cells; summary of the method: as §1
DLD-1 [8] = assay: Selectivity index, ratio of IC50 for human fibroblast to IC50 for human DLD1 cells; summary of the method: as §1
[9] = Cytotoxicity against human fibroblast at 100 uM after 96 hrs by SRB assay; format: cell-based
DLD-1 [10] = assay: Cytotoxicity against human DLD1 cells after 96 hrs by SRB assay; format: functional, cell-based; conditions: DLD-1, 96 h
A2780 [11] = assay: Cytotoxicity against human A2780 cells after 96 hrs by SRB assay; format: functional, cell-based; conditions: A2780, 96 h
[12] = Selectivity index, ratio of IC50 for human fibroblast to IC50 for human Liposarcoma cells; summary of the method: as §1
[13] = Cytotoxicity against human Liposarcoma cells after 96 hrs by SRB assay; format: functional, cell-based
[14] = Selectivity index, ratio of IC50 for human fibroblast to IC50 for human SW1736 cells; summary of the method: as §1
HT-29 [15] = assay: Selectivity index, ratio of IC50 for human fibroblast to IC50 for human HT-29 cells; summary of the method: as §1
SW480 [16] = assay: Selectivity index, ratio of IC50 for human fibroblast to IC50 for human SW480 cells; summary of the method: as §1
[17] = Cytotoxicity against human fibroblast after 96 hrs by SRB assay; format: cell-based
HT-29 [18] = assay: Cytotoxicity against human HT-29 cells after 96 hrs by SRB assay; format: functional, cell-based; conditions: HT-29, 96 h
8505C [19] = assay: Cytotoxicity against human 8505C cells after 96 hrs by SRB assay; format: functional, cell-based
HCT-8 [20] = assay: Selectivity index, ratio of IC50 for human fibroblast to IC50 for human HCT8 cells; summary of the method: as §1
SW-1736 = assay: Cytotoxicity against human SW1736 cells after 96 hrs by SRB assay; format: functional, cell-based; conditions: SW-1736, 96 h
SW480 [21] = assay: Cytotoxicity against human SW480 cells after 96 hrs by SRB assay; format: functional, cell-based; conditions: SW480, 96 h
A-431 [22] = assay: Selectivity index, ratio of IC50 for human fibroblast to IC50 for human A431 cells; summary of the method: as §1
A2780 [23] = assay: Selectivity index, ratio of IC50 for human fibroblast to IC50 for human A2780 cells; summary of the method: as §1
A-431 [24] = assay: Cytotoxicity against human A431 cells after 96 hrs by SRB assay; format: functional, cell-based; conditions: A-431, 96 h
[25] = Cytotoxicity against human A253 cells after 96 hrs by SRB assay; format: functional, cell-based; conditions: A253, 96 h
[26] = Cytotoxicity against human 518A2 cells after 96 hrs by SRB assay; format: functional, cell-based; conditions: 518A2, 96 h
A549 [27] = assay: Cytotoxicity against human A549 cells after 96 hrs by SRB assay; format: functional, cell-based; conditions: A549, 96 h
HCT-116 [28] = assay: Selectivity index, ratio of IC50 for human fibroblast to IC50 for human HCT116 cells; summary of the method: as §1
8505C [29] = assay: Selectivity index, ratio of IC50 for human fibroblast to IC50 for human 8505C cells; summary of the method: as §1
HCT-8 [30] = assay: Cytotoxicity against human HCT8 cells after 96 hrs by SRB assay; format: functional, cell-based; conditions: HCT-8, 96 h
HCT-116 [31] = assay: Cytotoxicity against human HCT116 cells after 96 hrs by SRB assay; format: functional, cell-based; conditions: HCT-116, 96 h
FaDu [32] = assay: Cytotoxicity against human FADU cells after 96 hrs by SRB assay; format: functional, cell-based

SMILES	IC50 (MCF7 [4]) [µM]	IC50 (DLD-1 [10]) [µM]	IC50 (A2780 [11]) [µM]	IC50 [13] [µM]	IC50 (HT-29 [18]) [µM]	IC50 (8505C [19]) [µM]	IC50 (SW-1736) [µM]	IC50 (SW480 [21]) [µM]	IC50 (A-431 [24]) [µM]	IC50 [25] [µM]	IC50 [26] [µM]	IC50 (A549 [27]) [µM]	IC50 (HCT-8 [30]) [µM]	IC50 (HCT-116 [31]) [µM]	IC50 (FaDu [32]) [µM]	further results
C=C(C)[C@@H]1CC[C@]2(COC(=O)NCC)CC[C@]3(C)[C@H](CC[C@@H]4[C@@]5(C)CC[C@H](OC(=O)NCC)C(C)(C)[C@@H]5CC[C@]43C)[C@@H]12 [BIS(ETHYLCARBAMATE)BETULIN]	17.7	8.32	4.37	12	6.2	9.39	3.6	2.77	6.08	9.71	8.18	2.91	3.91	3.84	7.88	Ratio IC50 [1]: >10.3; Ratio IC50 [2]: >12.22; Ratio IC50 (FaDu [3]): >12.69; Ratio IC50 (MCF7 [5]): >5.65; Activity (A549 [6]): Active; Ratio IC50 (A549 [7]): >34.36; Ratio IC50 (DLD-1 [8]): >12.02; Activity [9]: Non-toxic; Ratio IC50 [12]: >8.31; Ratio IC50 [14]: >26.32; Ratio IC50 (HT-29 [15]): >16.13; Ratio IC50 (SW480 [16]): >36.1; IC50 [17]: > 100 µM; Ratio IC50 (HCT-8 [20]): >25.58; Ratio IC50 (A-431 [22]): >16.45; Ratio IC50 (A2780 [23]): >22.88; Ratio IC50 (HCT-116 [28]): >26.04; Ratio IC50 (8505C [29]): >10.65
C=C(C)[C@@H]1CC[C@]2(C(=O)O)CC[C@]3(C)[C@H](CC[C@@H]4[C@@]5(C)CC[C@H](OC(=O)Nc6ccccc6)C(C)(C)[C@@H]5CC[C@]43C)[C@@H]12	47.9	26.3	24.8	51.9	31.6	39.6	18.8	41.1	26.7	34.7	51.5	22.4	25.2	21.4	24.2	
C=C(C)[C@@H]1CC[C@]2(C(=O)OC)CC[C@]3(C)[C@H](CC[C@@H]4[C@@]5(C)CC[C@H](O)C(C)(C)[C@@H]5CC[C@]43C)[C@@H]12 [METHYL BETULINATE]	24.4	45.9	29.3	23.3	30.7	23.7	32.1	17.9	27	18.5	28.8	20.6	17.2	20.5	20.3	
C=C(C)[C@@H]1CC[C@]2(COC(=O)Nc3ccccc3)CC[C@]3(C)[C@H](CC[C@@H]4[C@@]5(C)CC[C@H](OC(=O)Nc6ccccc6)C(C)(C)[C@@H]5CC[C@]43C)[C@@H]12 [BIS(PHENYLCARBAMATE)BETULIN]	> 100	> 100	80.6	> 100	69.2	> 100	> 100	> 100	> 100	> 100	> 100	> 100	> 100	> 100	> 100	
C=C(C)[C@@H]1CC[C@]2(C(=O)OC)CC[C@]3(C)[C@H](CC[C@@H]4[C@@]5(C)CC[C@H](OC(=O)Nc6ccccc6)C(C)(C)[C@@H]5CC[C@]43C)[C@@H]12	> 100	> 100	69.5	> 100	69	> 100	> 100	> 100	91.5	> 100	> 100	> 100	> 100	> 100	> 100	
